From PubChem BioAssay
BCLXL inh = Bcl-xL (human) inhibition | Q07817 | GST-Bcl-xL / FITC-Bim BH3 peptide fluorescence polarization | inhibition, % at 10.9 µM | actives 0.7% (n = 320,000) | AID 2129;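 active = inhibition above the mean of all tested compounds plus 3 SD, cutoff set per campaign, cut at about 30% in these data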;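 note: inhibitors lower millipolarization by displacing the labeled peptide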
Target sequence (Q07817 whole entry, looked up): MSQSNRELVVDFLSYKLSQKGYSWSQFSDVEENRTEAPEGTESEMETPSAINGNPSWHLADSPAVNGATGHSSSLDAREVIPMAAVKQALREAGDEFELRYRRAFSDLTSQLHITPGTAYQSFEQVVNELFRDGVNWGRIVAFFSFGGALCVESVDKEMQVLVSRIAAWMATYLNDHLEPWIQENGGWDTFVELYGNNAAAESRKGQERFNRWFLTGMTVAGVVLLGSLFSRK
IMP-1 inh = blocks Pseudomonas aeruginosa IMP-1 metallo-beta-lactamase; actives 0.45% (n = 290,000); purified IMP-1, nitrocefin hydrolysis, epi-absorbance fluorescence; inhibition, % at 5.6 µM;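 active = inhibition above the mean plus 3 SD of all compounds in the same screening run, cut at about 4.5% in these data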
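System: Purified IMP-1 | Read-out basis: Percent enzyme inhibition | Controls: IMP-1 with DMSO as 0%, enzyme-free DMSO as 100% | Replicates: One well per compound | Doses: 5.6 µM nominal single concentration | Detection: Epi-absorbance fluorescence, 480 nm excitation, 530 nm emission | Incubation: 25 °C, 15 min preincubation, 25 min reaction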
EBV gp42 block = inhibitors of Epstein-Barr virus glycoprotein 42; Q1HVG2; Fluorescence polarization binding assay, mP read-out; inhibition, % (tested at 21.74 µM); actives 0.42% (n = 220,000); AID 1085; in the data active = inhibition above about 50%
Target sequence (Q1HVG2 whole entry, looked up): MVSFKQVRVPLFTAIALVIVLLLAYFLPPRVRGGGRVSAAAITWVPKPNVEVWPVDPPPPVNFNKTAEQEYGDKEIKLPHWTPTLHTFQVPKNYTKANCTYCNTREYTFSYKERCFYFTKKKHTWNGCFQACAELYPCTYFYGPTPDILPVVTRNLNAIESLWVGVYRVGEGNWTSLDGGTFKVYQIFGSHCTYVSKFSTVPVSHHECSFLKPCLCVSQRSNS
GLD-1 TGE inh = GLD-1-TGE RNA interaction inhibition (C. elegans). actives 0.44% (n = 320,000). purified GLD-1 + fluorescein TGE RNA, fluorescence polarization. inhibition, % at 5.96 µM. Q17339;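 active = percent inhibition above a per-plate cutoff, the plate mean of test compounds plus 3 SD, cut at about 30% in these data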
VIM-2 inhibitor = blocks Pseudomonas aeruginosa VIM-2 metallo-beta-lactamase. purified VIM-2, nitrocefin hydrolysis, epi-absorbance fluorescence. inhibition, % at 5.6 µM. actives 0.89% (n = 290,000). AID 1527;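 active = inhibition above the mean of all tested compounds plus 3 SD, cutoff set per screening run, cut at about 7.5% in these data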;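 note: red hydrolysis product quenches plate fluorescence so inhibitors raise well fluorescence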
MEX-5 binding = C. elegans MEX-5 TCR-2 RNA binding activity; Q9XUB2; MEX-5/FITC-TCR2 RNA binding, fluorescence polarization; active compounds read low; activity score (negative = inhibition of binding), % at 10 µM; actives 0.38% (n = 300,000);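 active = inhibition past about -25% in most replicates, and total fluorescence under double the plate's negative control median, limit read from the data; inconclusive = replicates evenly split on the limit, or fluorescence at least double controls; inactive = too little inhibition in most replicates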
A number is an active result; - = inactive; ? = inconclusive; . = no result given; + = active, no number. Most compounds without a hit are left out; they make up all but 2.2% or so of the library.

SMILES	BCLXL inh	IMP-1 inh	EBV gp42 block	GLD-1 TGE inh	VIM-2 inhibitor	MEX-5 binding
O=C(Cn1[nH]c(=O)c2ccccc2c1=O)NC1CCCCCC1	-	-	-	-	-	-
O=C(O)c1ccc(/C=C/C(=O)c2ccc3c(c2)OCCCO3)cc1	-	-	.	-	-	-
COc1ccc(N/C=C\C(=O)c2ccc(C)cc2)cc1OC	-	-	-	-	-	-47.8
Cc1ccccc1-n1c(SCc2c(C)noc2C)nnc1-c1ccncc1	-	-	-	-	-	-
O=c1oc2c(O)c(O)cc3c(=O)oc4c(O)c(O)cc1c4c23	74	6.1	86	-	-	.
O=C(CCCN1C(=O)/C(=C/c2ccco2)SC1=S)Nc1cccc(C(=O)O)c1	-	-	-	-	-	-
Cc1nn(CC(=O)N2CCN(c3ccccn3)CC2)c(=O)c2cc3sccc3n12	-	-	.	-	-	-
Cc1ccc(OCCOC(=O)c2sc(=S)n(C)c2C)cc1	-	-	-	-	-	-
CCN(c1ccccc1)S(=O)(=O)c1ccc(N2CCN(c3ccccc3O)CC2)nc1	-	.	.	-	.	.
COc1ccccc1-c1sc2ccccc2c1-c1ccc2c(c1)OCCO2	-	.	.	-	.	.
COc1ccccc1N1CCN(C(=O)CSc2nnc(C)n2C2CC2)CC1	.	.	.	-	.	.
CCCCCCc1cc2cc(S(=O)(=O)c3ccc(F)c(Cl)c3)c(=O)oc2cc1O	-	-	-	97	-	-
S=c1nc(C2CC2)[nH]c2ccccc12	-	-	-	-	11	-
Cc1cc(NC(=O)Cc2cccs2)no1	-	6.8	71.2	-	-	.
ClCc1nc2ccccc2n1Cc1ccccc1	129	-	.	57	-	-66
NC(=O)c1cc[n+](Cc2ccccc2Cl)cc1	-	-	.	-	-	-
CCOc1ccc(N/C=C/C(=O)c2ccc(OC)cc2)c([N+](=O)[O-])c1	-	-	58.9	-	-	-
Cc1ccc(NC(=O)COc2ccc(/C=C3/SC(=Nc4ccccc4)N(Cc4cccnc4)C3=O)cc2)cc1	-	-	-	-	-	-60
CCn1c(O)c(/C=N/N=C/c2ccccc2)c2ccc(C3=NNC(=O)CC3)cc21	49	-	60	-	-	-
COc1cc2ccccc2cc1C(=O)Nc1sc2c(c1C(N)=O)CCN(C(C)C)C2	-	7.1	.	-	-	-
CN1c2ccccc2C(C)(C)C12C=Nc1c(ccc3ccccc13)O2 (stereo not drawn)	34	-	-	-	-	-
Cc1ccccc1-n1c(SCc2c(C)noc2C)nnc1-c1cccnc1	133	-	89	89	-	-
CCn1c(=O)c2sccc2n2c(CCCC(=O)NC3CCN(Cc4ccccc4)CC3)nnc12	-	-	.	-	8.0	-
NC(=O)c1ccsc1N	176.7	-	-	118.5	-	-34.7
CCN(CC)Cc1c(O)ccc2cc(-c3nc4ccccc4n3C)c(=O)oc12	36	-	.	-	-	-
SMILES	BCLXL inh	IMP-1 inh	EBV gp42 block	GLD-1 TGE inh	VIM-2 inhibitor	MEX-5 binding
O=S(=O)(Nc1cccc(-c2ccc3nncn3n2)c1)c1cc(F)ccc1F	-	.	.	-	.	-
CCCN1C(=O)S/C(=C\c2ccc(N3CCOCC3)o2)C1=O	-	5.9	-	-	-	-
O=C(Nc1ccc(Cl)cc1)Nc1nnc(-c2ccncc2)s1	-	-	77	-	-	-
COc1ccc(/C=C/c2nc(C#N)c(NCCN(C)C)o2)cc1OC	-	-	.	-	10	-
CCC(C)(C)c1ccc(OCC(=O)Nc2ccncc2)cc1	69.1	-	.	-	-	-
O=C1C2C3C=CC(C3)C2C(=O)N1c1cccc2cccnc12 (stereo not drawn)	-	-	-	-	-	.
COc1ccc(CNC(=O)C2CCN(S(=O)(=O)c3c(C)noc3/C=C/N(C)C)CC2)cc1	-	-	.	-	-	-
Cc1cc(Cl)ccc1NC(=O)CCN1C(=O)NC(C)(C)C1=O	-	.	.	-	.	.
O=C1c2cccc(O)c2C(=O)c2c(O)cccc21	119.3	-	-	92.1	-	-
Cc1ccc2nc(/C(C#N)=C\c3ccc(Oc4ccc(C(F)(F)F)cc4[N+](=O)[O-])cc3)[nH]c2c1	-	-	-	-	-	-
COc1cc(/C=N/N2C(=O)CSC2=S)ccc1O	-	-	-	-	-	-
CC1CN(c2nc3ccccc3nc2C(C#N)C(=O)NCc2ccc3c(c2)OCO3)CC(C)O1 (stereo not drawn)	-	-	71	-	-	-
COC(=O)COc1ccc(C(=O)Cn2c(NCCCO)nc3ccccc32)cc1	-	.	.	-	.	-
CCOc1cccc2c1OC1(C)CC2NC(=O)N1c1cccc(C(=O)NCc2ccccn2)c1 (stereo not drawn)	-	-	.	-	-	.
O=C(CCNC(=O)C1CCN(S(=O)(=O)c2ccccc2)CC1)NCCc1cccc(F)c1	-	-	.	-	-	-
CCOc1ccc(NC(=O)CCS(=O)(=O)c2ccc(Br)cc2)cc1	-	15.9	.	-	-	-
O=c1c(-c2ccccc2)coc2c(CN3CCCC3)c(O)ccc12	-	-	-	-	-	-
CC(Oc1ccc2c3c(c(=O)oc2c1)CCCC3)C(=O)NCCN1CCOCC1 (stereo not drawn)	-	-	.	-	-	-
O=S(=O)(c1cccs1)N1CCN(c2ccccc2)CC1	-	-	.	-	-	-
Cc1ccc2[nH]c3c(c2c1)CN(C(=O)CN1CCN(c2cccc(C)c2C)CC1)CC3	38	-	-	-	-	-
COc1ccc(C(=O)Nc2ccccc2C(=O)Nc2ccncc2)cc1	-	-	.	-	-	-
C#CCOCCOCCOCCNc1nc(N2CCN(C(=O)[C@H]([C@@H](C)CC)n3cc([C@@H](N)CO)nn3)CC2)nc(N2CCN(C(=O)[C@H]([C@@H](C)CC)n3cc([C@@H](N)CO)nn3)CC2)n1	.	.	-	.	.	-
NC(=O)c1c(NC(=O)Cn2nc(C(=O)O)c3ccccc3c2=O)sc2c1CCCC2	-	-	53	-	-	-
CCCCN(C(=O)c1nn(C)c(=O)c2ccccc12)c1c(N)n(CC(C)C)c(=O)[nH]c1=O	-	.	.	-	.	.
COc1cc(C2C(C#N)=C(N)Oc3n[nH]c(-c4cccnc4)c32)cc(Br)c1O (stereo not drawn)	-	-	-	-	-	-34
O=[N+]([O-])c1ccccc1/C=N/n1c(-c2ccccc2)n[nH]c1=S	-	-	.	-	-	-
O=[N+]([O-])c1c(NCCCO)cc(SCc2ccco2)c2nonc12	31.4	-	-	-	-	-
CCOC(=O)/C(C#N)=C/c1ccc(-c2ccsc2C(=O)OC)o1	-	-	-	-	-	-55
O=C(O)CCCNc1cc(N2CCC3(CC2)OCCO3)c2noc3c2c1C(=O)c1ccccc1-3	71	-	-	-	-	.
